Hits are enriched below; roughly 2.6% of the tested compounds scored in any of these assays.
IMP-1 inhibitor: blocks Pseudomonas aeruginosa IMP-1 metallo-beta-lactamase; purified IMP-1, nitrocefin hydrolysis, epi-absorbance fluorescence; inhibition, % at 5.6 µM; 290,000 tested, 0.45% active; AID 1556;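 active = inhibition above the mean plus 3 SD of all compounds in the same screening run, cut at about 4.5% in these data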
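System – purified recombinant IMP-1 beta-lactamase · Input – IMP-1 dispensed at 0.2 nM · Timing – 15 min preincubation plus 25 min reaction at 25 °C · Signal – Epi-absorbance fluorescence, 480 nm excitation, 530 nm emission · Measure – percent IMP-1 inhibition derived from blank-referenced optical density · Controls – Enzyme-plus-DMSO low control, enzyme-free DMSO high control · Replication – singlicate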
Runt-CBFb FRET: blocks binding of human RUNX1 Runt domain to CBFb; Cerulean-Runt/Venus-CBFb FRET ratio 530/480, 1 h; AID 1496; inhibition, % at 20 µM; 220,000 tested, 0.46% active; Q01196+Q13951;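 active = inhibition over about 50% at 20 µM in the single-dose screen, limit read from the data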
Target sequence (Q01196 whole entry, looked up, the tested form may be a part): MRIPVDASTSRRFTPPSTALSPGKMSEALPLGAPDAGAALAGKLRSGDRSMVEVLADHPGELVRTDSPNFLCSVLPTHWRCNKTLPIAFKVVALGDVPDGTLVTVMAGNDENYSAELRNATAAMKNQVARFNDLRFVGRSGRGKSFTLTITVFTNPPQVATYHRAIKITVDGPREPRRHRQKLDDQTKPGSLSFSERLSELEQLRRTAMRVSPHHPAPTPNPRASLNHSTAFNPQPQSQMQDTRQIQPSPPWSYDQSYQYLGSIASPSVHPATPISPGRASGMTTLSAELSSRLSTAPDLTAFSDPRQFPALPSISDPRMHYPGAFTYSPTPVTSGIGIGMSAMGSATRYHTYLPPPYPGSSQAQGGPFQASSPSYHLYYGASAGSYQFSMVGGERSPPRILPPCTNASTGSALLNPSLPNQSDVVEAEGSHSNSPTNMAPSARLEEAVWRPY
Target sequence (Q13951 whole entry, looked up, the tested form may be a part): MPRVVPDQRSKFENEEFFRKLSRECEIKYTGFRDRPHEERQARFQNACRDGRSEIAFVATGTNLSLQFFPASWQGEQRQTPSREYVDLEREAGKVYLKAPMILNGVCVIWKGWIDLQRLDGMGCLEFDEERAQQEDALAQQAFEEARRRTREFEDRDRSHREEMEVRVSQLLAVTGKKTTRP
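Schedule: protein complex preformed 1 h, compound exposure 1 h, room temperature, dark; test system: Cerulean-labeled Runt domain protein; amount: 100 nM per protein; buffer or medium: Tris 50 mM pH 7.5, KCl, K2SO4, 0.01% BSA; read-out: loss of energy transfer signal; detection: FRET fluorescence; controls: 5 µM unlabeled CBFb as full-inhibition high control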
Runt-SMMHC FRET: inhibitors of human RUNX1 Runt domain binding to CBFb-SMMHC; Q01196+Q13951; Cerulean-Runt/Venus-CBFb-SMMHC FRET ratio 530/480, 1 h; inhibition, % at 20 µM; 220,000 tested, 0.74% active; AID 1434;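 active = mean inhibition across duplicate retests at 20 µM reaching about 50%, limit read from the data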;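 also: inhibitors lower the FRET ratio by blocking Runt binding to CBFb-SMMHC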
RanGTP-Impb inh: inhibitors of RanGTP-importin-beta interaction, primary screen, biochemical, FRET, CFP-Ran, YFP-importin-beta, homogeneous; AID 2216; 300,000 tested, 1.1% active; inhibition, % (test concentration not listed); cell-free CFP-Ran/YFP-importin-beta FRET ratio;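 active = more than half of the replicate wells show a fall in the fluorescence ratio signal beyond about 16%, limit read from the data, passing the limit was not always enough; inconclusive = exactly half of the replicate wells pass the set limit; inactive = fewer than half of replicates pass the limit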
VIM-2 inh: inhibitors of Pseudomonas aeruginosa VIM-2 metallo-beta-lactamase | purified VIM-2, nitrocefin hydrolysis, epi-absorbance fluorescence | inhibition, % at 5.6 µM | 290,000 tested, 0.89% active | AID 1527;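 active = inhibition above the mean of all tested compounds plus 3 SD, cutoff set per screening run, cut at about 7.5% in these data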;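 also: red hydrolysis product quenches plate fluorescence so inhibitors raise well fluorescence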
YIC FRET counter: counter-screen YIC FRET for RanGTP-importin-beta inhibitors. Purified YIC probe, intramolecular FRET ratio YFP/CFP. IC50, µM. shares compounds with RanGTP-Impb inh. 1,000 tested, 40% active;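 active = fitted half-maximal inhibitory concentration no more than tenfold above the top dose tested; inconclusive = flat fit with 30 to 70% activity, or poor fit; inactive = half-maximal concentration beyond tenfold above the top dose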
Numbers stand for hits; n = inactive; u = inconclusive; x = no result given.

SMILES	IMP-1 inhibitor	Runt-CBFb FRET	Runt-SMMHC FRET	RanGTP-Impb inh	VIM-2 inh	YIC FRET counter
COc1ccc(C2=Nn3c(nnc3-c3cccnc3)SC2)cc1	n	n	n	n	n	x
CCCc1nc2ccccc2c(C(=O)OCC(=O)NCc2ccc3c(c2)OCO3)c1CC	n	n	n	n	n	x
COc1ccc(S(=O)Cc2ccc(C(=O)NC3CC3)o2)cc1 (stereo not given)	n	x	x	39	n	n
CCOc1ccc(-c2c(C(=O)N/N=C/c3cccnc3)nnn2-c2nonc2N)cc1	n	x	x	n	n	x
CCN1CCc2c(sc(NC(=O)c3cc4ccccc4cc3OC)c2C(N)=O)C1	n	x	x	x	n	x
NNC(=O)c1cc2nc(-c3cccs3)cc(C(F)(F)F)n2n1	n	n	n	27	n	n
Cc1cccc(NC(=O)CSCC(=O)Nc2cc(Cl)ccc2N2CCN(C)CC2)c1	n	x	x	n	n	x
Cc1cccc(C(=O)Nc2ccnc(-c3ccncc3)n2)c1	n	n	n	n	n	x
CC(=O)c1cccc(OCC(=O)N(C)CC(=O)Nc2ccc(F)cc2)c1	n	n	n	64.6	n	n
COc1ccc(-c2coc3cc4oc(=O)c(CC(=O)O)c(C)c4cc23)cc1	n	x	x	n	n	x
O=C(O)c1c2c(nc3ccccc13)/C(=C/c1ccc(OC(F)F)cc1)CCC2	n	x	x	31	n	n
CCCCn1c(NC(=O)c2ccccc2)c(C#N)c2nc3ccccc3nc21	n	n	n	x	n	x
COc1ccc(NS(=O)(=O)c2ccc(F)c(Cl)c2)cn1	n	x	x	n	n	x
CSc1nsc2nc(=O)c(/C=C3\C=Nc4ccccc43)c(N)n12	n	n	51	26	n	28
COC(=O)C1=C(C)NC(C)=C(C(=O)OC)C1C(=O)OC(C)C(=O)c1ccccc1 (stereo not given)	n	n	n	22	n	n
CC1(C)CC(=O)CC(=Nc2ccc3[nH]c(=O)[nH]c3c2)C1	n	n	n	29	n	n
Cc1cccnc1NC(=O)CCCNC(=O)c1ccc(Cl)cc1	x	x	x	n	x	x
CCCCN(C)C(=O)c1cc2c(s1)-c1ccccc1S(=O)(=O)C2	n	n	n	n	n	x
Cc1ccc(N2NC(=O)/C(=C\c3cc4c(cc3[N+](=O)[O-])OCO4)C2=O)cc1C	n	n	n	25	n	n
O=C(Nc1cccc(F)c1)c1ccc(S(=O)(=O)NCC2CCCO2)cc1 (stereo not given)	n	n	n	21.4	n	n
Cc1cc(=O)oc2c3c(cc(OCC(=O)NC(C)C)c12)OC(C)(C)CC3	n	x	x	n	n	x
CC(C)(C)N1C(=O)[C@H]2[C@@H](c3ccc(Br)cc3)N3C(=O)N(c4cccc(Cl)c4)C(=O)[C@@]3(Cc3ccccc3)[C@H]2C1=O	x	x	x	n	x	x
COc1ccc2cc(C(=O)N/N=C/c3sc4ccccc4c3O)ccc2c1	n	n	n	22.5	n	n
CC(CN1CCCC1)OC(=O)c1ccc(Br)cc1 (stereo not given)	n	x	x	n	n	x
CCOC(=O)CSc1nnc(CSc2nc3sc4c(c3c(=O)[nH]2)CCCC4)n1-c1ccccc1	n	n	n	32	n	n
SMILES	IMP-1 inhibitor	Runt-CBFb FRET	Runt-SMMHC FRET	RanGTP-Impb inh	VIM-2 inh	YIC FRET counter
O=C(Nc1ccnc(-c2ccncc2)n1)c1ccc(Cl)cc1	n	n	n	23.0	n	n
Cc1ccc(S(=O)(=O)N/N=C\c2cn(CC(N)=O)c3ccccc23)cc1	n	x	x	n	n	x
Cc1ccc(C)c(Cn2nnc3c(=O)[nH]c(C4CCN(C(=O)c5ccco5)CC4)nc32)c1	n	x	x	n	n	x
CCN(CC)Cc1c(CC(C)C)oc(C)c1C(=O)O	n	n	n	21	n	n
COc1ccc(-c2nc(/C=C3\C(C)=Nc4ccccc43)c(O)o2)cc1	n	n	n	28	n	n
Cc1cccc(N(CC(=O)NC2CCCCC2)C(=O)c2csnn2)c1	n	x	x	n	n	x
C/C(=N\NC(=O)Cc1ccc(Cl)cc1)c1cccnc1	n	x	x	n	n	x
CCn1c(O)c(/C=N/n2cnnc2)sc1=S	n	n	n	n	n	x
Cc1nnc(Sc2nc3c(c(=O)n(C)c(=O)n3C)n2Cc2ccccc2Cl)s1	n	x	x	17	n	n
CCOC(=O)c1sc(NC(=O)CSc2nc(C)cc(C)n2)c(C#N)c1C	n	n	n	21	n	n
Cc1ccccc1-c1nnc(SCC(=O)N2CCCC2)o1	n	x	x	u	n	x
O=C(COc1ccccc1Cl)NC1CC1	n	x	x	n	n	x
Cc1ccc(N2CC(C(=O)N3CCOCC3)CC2=O)cc1Cl (stereo not given)	n	x	x	u	n	x
CC(C)S(=O)(=O)c1nsc2nc(=O)c(/C=C3\C=Nc4ccccc43)c(N)n12	n	n	80	31	n	9.7
COc1ccccc1C1C(C(N)=O)=C(C)Nc2ncnn21 (stereo not given)	6.8	n	n	23.2	n	n
CCn1c(=O)cc(N2CCC3(CC2)OCCO3)[nH]c1=O	n	n	n	24	n	n
NC(=O)CN(Cc1ccccc1)S(=O)(=O)c1ccc2c(c1)OCCO2	n	x	x	18.9	n	n
CCSC1=NCCN1C(=O)c1ccc(S(=O)(=O)N(C)C)cc1	n	n	n	n	n	x
O=C1CCCN2N=C(SCC(=O)N3N=C(c4ccc(Br)cc4)CC3c3ccc(F)cc3)SC2=N1 (stereo not given)	n	n	n	20	n	n
C=CCn1c(C)c(C(C)=O)c(N2CCN(C(c3ccccc3)c3ccccc3)CC2)nc1=S	n	n	n	30	n	n
CCOc1ccc(Nc2cc(C)nc3c(C)cccc23)cc1	n	x	x	n	n	x
Cc1cc(C(=O)COC(=O)c2nc3nccc(C)n3n2)c(C)n1CC1CCCO1 (stereo not given)	n	n	n	21.2	n	n
Cc1cc(Nc2ccccc2)nn1C(=O)c1ccccc1	n	n	n	17.8	n	n
COc1ccc2c(c1)[nH]c1c(=O)n(CCN(C)C)cnc12	n	n	n	n	n	x
Cc1ccc(C(=O)CSc2nnc(N)s2)c(C)c1	n	n	n	n	n	x
SMILES	IMP-1 inhibitor	Runt-CBFb FRET	Runt-SMMHC FRET	RanGTP-Impb inh	VIM-2 inh	YIC FRET counter
Cc1nn(-c2ccccc2)c2sc(C(=O)NC3CCCCC3)cc12	n	n	n	28	n	n
OCCCNc1ncnc2scc(-c3ccc(Cl)cc3)c12	n	x	x	u	n	x
CC(C)c1ccc(CN2CCC(Oc3ccc(C(=O)N4CCCC4)cc3)CC2)cc1	n	x	x	21	n	n
CS(=O)(=O)N1CCC(C(=O)Nc2ccc(Cl)c(Cl)c2)CC1	n	n	n	n	n	x
O=C(Nc1cccc(Cl)c1)c1ccccc1NC(=O)C1CCCCC1C(=O)O (stereo not given)	n	x	x	n	n	x
CCOC(=O)c1cnc2ccccc2c1NCCO	n	n	n	u	n	x
CCOC(=O)CC(=O)CSc1nc2c(cc1C#N)CCC2	n	n	n	16	n	24
